Data: PubChem BioAssay
Results filed as inconclusive are left out.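 The calls were made as follows, unless noted: active = cell viability at or below a set limit in both duplicate runs, the limit being the all-compound median minus 4 SD (cut at about 23% in these data, passing the limit was not always enough); inconclusive = no clear call, values can overlap the other calls; inactive = the rest.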

Assays:
[1] = S. cerevisiae growth inhibition in permissive medium (OD615), pilot counter-assay for S. cerevisiae lifespan shortening project, permissive growth control (AID 705;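 active = growth inhibition above 25% in both replicates, a cutoff set 3 SD above the mean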); settings: OD615, 24 h, at 10 µM, stronger effect = higher value
Outline: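 System: engineered DeaD yeast; Medium: permissive raffinose/galactose medium; Compound dosing: 10 µM single dose, 0.25% DMSO; Incubation: 4 h cell pre-growth, 24 h exposure at 30 °C; Technique: OD at 615 nm; Evaluation: growth inhibition from lowered OD615 after 24 h.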

[2] = S. cerevisiae growth inhibition in restrictive medium, OD615, pilot screen, restrictive growth control, yeast lifespan reduction project (AID 706;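 active = growth inhibition above a set limit, 3 SD over mean compound inhibition, in both replicates, cut at about 43% in these data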;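 also: modified DeaD lifespan yeast strain shifted to restrictive glucose medium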); settings: OD615, 48 h, at 10 µM, stronger effect = higher value
Outline: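 Material: modified S. cerevisiae; buffer or medium: CSMM-D glucose medium; doses: one concentration, 10 µM final, 0.25% DMSO; incubation: 48 h compound exposure at 30 °C; detection: optical density at 615 nm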

[3] = doxorubicin toxicity protection in MRP-1 cells – H69AR cells, CellTiter-Glo, duplicate, MRP-1 activator project, pilot screen (AID 807;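 active = viability increase at or above a cutoff of the median across tested compounds plus 3 SD, cut at about 8.5% in these data, passing the limit was not always enough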;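 also: compound pretreatment 18-22 h then 72 h combined with doxorubicin; 0% = doxorubicin alone and 100% = vehicle without doxorubicin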); settings: H69AR viability with doxorubicin, CellTiter-Glo luminescence; at 10 µM; stronger effect = higher value
[4] = viability of HCT116 without oncogenic beta-catenin – human colon tumor cells, pilot screen (AID 823); settings: HCT116 beta-catenin knockout viability, CellTiter-Glo, 60 h; at 10 µM; stronger effect = lower value;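 also: 0% = wells killed by 20 µM Hyamine and 100% = untreated DMSO cell wells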
[5] = viability of PTEN-null HCT116 cells – cell-based, HCT116 clonal line, CellTiter-Glo, pilot screen (AID 824;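 active = viability at or below 27.92% in each of two runs, the all-compound median minus 4 SD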;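 also: 0% = 20 µM Hyamine control and 100% = vehicle cell control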); settings: HCT116 PTEN-deleted viability, 60 h, at 10 µM, stronger effect = lower value
[6] = RAM pathway blockade in budding yeast – dse1pr::URA3 reporter, 5-FOA selection, pilot screen (AID 869;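 active = inhibition over a set limit, the all-compound mean plus 3 SD, in both replicate runs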;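 also: 0% = DMSO wells with no growth and 100% = 10 µM 1-NA-PP1 with full growth; RAM network block rescues cells from 5-FOA so hits raise OD615 growth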); settings: S. cerevisiae dse1pr::URA3 5-FOA growth, OD615, 2 d; at 10 µM; stronger effect = higher value; strain carries analog-sensitive mutant Cbk1 kinase
[7] = RAM signaling pathway blockade in yeast – S. cerevisiae, Pdr1DBD-CYC8 efflux-inhibited sensitized strain, primary screen (AID 1298;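 active = RAM network inhibition above 8.4% in each of two replicates, 3 SD over the compound average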;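 also: 0% = DMSO untreated cells without growth and 100% = 10 µM 1-NA-PP1 full growth; higher means more yeast growth rescued from 5-FOA killing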); settings: S. cerevisiae cbk1-as DSE1-URA3 strain, 5-FOA growth OD615, 2 d; at 50 µM; stronger effect = higher value

CCN1CCN(CCCNC(=O)Cn2cc3c(n2)CCCC3)CC1
inactive: growth inhibition [1] -5.34% | growth inhibition [2] 0.355% | viability increase [3] -1.2% | viability [4] 108% | viability [5] 97.2% | inhibition [6] 0.945% | RAM network inhibition [7] 0.76%

CCN(CC)CCN=C1CCCc2ccccc2N1
inactive: growth inhibition [1] -1.96% | growth inhibition [2] 5.53% | viability increase [3] -2.11% | viability [4] 86.9% | viability [5] 87% | inhibition [6] 2.3% | RAM network inhibition [7] 0.67%

CCOc1ccc(NC2c3ccccc3C(=O)N2c2ccc(Cl)cn2)cc1 (stereo not drawn)
inactive: growth inhibition [1] -14% | growth inhibition [2] -15.6% | viability increase [3] -1.1% | viability [4] 94.2% | viability [5] 94.6% | inhibition [6] 3.93% | RAM network inhibition [7] 3.42%

O=C(NCCN1CCOCC1)c1ccc(CS(=O)(=O)c2ccc(Br)cc2)o1
inactive: growth inhibition [1] 0.315% | growth inhibition [2] -7.27% | viability increase [3] -1.79% | viability [4] 99.5% | viability [5] 97.6% | inhibition [6] 1.31% | RAM network inhibition [7] 3.72%

Cc1ccc(S(=O)(=O)c2nc(S(C)(=O)=O)sc2N(C)C)cc1
inactive: growth inhibition [1] 0.44% | growth inhibition [2] -4.42% | viability increase [3] -5.6% | viability [4] 86% | viability [5] 86.9% | inhibition [6] 0.565% | RAM network inhibition [7] 2.51%

COc1ccccc1N1CCN(C(=O)COc2ccc(C)cc2Br)CC1
inactive: growth inhibition [1] -7.34% | growth inhibition [2] -9.51% | viability increase [3] -1.4% | viability [4] 83.5% | viability [5] 72.4% | inhibition [6] -0.16% | RAM network inhibition [7] 2.61%

CCOC(=O)NC(C(F)(F)F)(C(F)(F)F)P(=O)(c1ccccc1)c1ccccc1
inactive: growth inhibition [1] -6.98% | growth inhibition [2] 4.49% | viability increase [3] -0.51% | viability [4] 95% | viability [5] 91.7% | inhibition [6] 0.93% | RAM network inhibition [7] 4.13%

COc1ccc(-c2nc(C#N)c(NC(C)C)o2)cc1
inactive: growth inhibition [1] -4.08% | growth inhibition [2] -2.25% | viability increase [3] -0.02% | viability [4] 90.4% | viability [5] 93.8% | inhibition [6] 2.67% | RAM network inhibition [7] 3.99%

COc1ccc2[nH]cc(CCNC(=O)C3CCCNC3=O)c2c1 (stereo not drawn)
inactive: growth inhibition [1] -14.6% | growth inhibition [2] -16.5% | viability increase [3] -1.57% | viability [4] 104% | viability [5] 102% | inhibition [6] 0.15% | RAM network inhibition [7] 2.98%

COc1cc(C(=O)NCc2ccco2)c(Br)c(OC)c1OC
inactive: growth inhibition [1] -1.05% | growth inhibition [2] -12.5% | viability increase [3] -4.68% | viability [4] 98.3% | viability [5] 96% | inhibition [6] 0.865% | RAM network inhibition [7] -0.16%

O=C(OCCN(C1=NS(=O)(=O)c2ccccc21)c1ccc(Cl)cc1)c1ccco1
inactive: growth inhibition [1] -15.9% | growth inhibition [2] -5.49% | viability increase [3] -5.7% | viability [4] 82.2% | viability [5] 91.5% | inhibition [6] 1.44% | RAM network inhibition [7] 4.02%

COc1ccccc1N1CCN(C(=O)CN(c2ccccc2OC)S(=O)(=O)c2ccccc2)CC1
inactive: growth inhibition [1] -0.685% | growth inhibition [2] -7.83% | viability increase [3] -1.57% | viability [4] 87.5% | viability [5] 83.9% | inhibition [6] 0.845% | RAM network inhibition [7] 4.88%

COc1ccc(CCNC(=O)Cc2cc(=O)[nH]c(=O)[nH]2)cc1OC
inactive: growth inhibition [1] 6.42% | growth inhibition [2] 3% | viability increase [3] -0.97% | viability [4] 96.7% | viability [5] 97.6% | inhibition [6] 1.35% | RAM network inhibition [7] 1.23%

CCOC(=O)COc1ccc2cc(C(=O)OCC)c(=O)oc2c1
inactive: growth inhibition [1] -4.38% | growth inhibition [2] -13.8% | viability increase [3] -0.91% | viability [4] 103% | viability [5] 96.2% | inhibition [6] 1.7% | RAM network inhibition [7] 2%

O=S1(=O)N=C(Nc2ccc(O)c(CN3CCCCC3)c2)c2ccccc21
inactive: growth inhibition [1] 5.56% | growth inhibition [2] -0.14% | viability increase [3] -3.07% | viability [4] 90.8% | viability [5] 97.1% | inhibition [6] 2.89% | RAM network inhibition [7] 6.37%

CCOC(=O)C1CCCN(C(=O)c2ccco2)C1 (stereo not drawn)
inactive: growth inhibition [1] -11.6% | growth inhibition [2] -12.6% | viability increase [3] -3.01% | viability [4] 93.7% | viability [5] 102% | inhibition [6] 2.3% | RAM network inhibition [7] 0.62%

O=C(CN(C1CCCCC1)S(=O)(=O)c1ccc(Cl)cc1)NCc1ccncc1
inactive: growth inhibition [1] -6.84% | growth inhibition [2] 3.38% | viability increase [3] -2.2% | viability [4] 79.8% | viability [5] 79.4% | inhibition [6] 1.56% | RAM network inhibition [7] 3.63%

Cc1ccn2cc(CCNC(=O)c3ccc(Br)o3)nc2c1
inactive: growth inhibition [1] -10.6% | growth inhibition [2] -12.7% | viability increase [3] -0.26% | viability [4] 93.8% | viability [5] 95.4% | inhibition [6] 3.01% | RAM network inhibition [7] 4.83%

Cc1ccc2c(c1)N(CCCC(=O)NCCCN1CCCC1=O)C(=O)CO2
inactive: growth inhibition [1] -11.1% | growth inhibition [2] -13.3% | viability increase [3] -2.09% | viability [4] 98.2% | viability [5] 94% | inhibition [6] 1.64% | RAM network inhibition [7] 1.27%

N#CC1(c2ccccc2)CCCN1C(=O)c1ccco1 (stereo not drawn)
inactive: growth inhibition [1] -3.57% | growth inhibition [2] 3.69% | viability increase [3] -1.54% | viability [4] 104% | viability [5] 101% | inhibition [6] 2.25% | RAM network inhibition [7] 3.1%

c1cncc(-c2nc3ccccn3c2Nc2ccc3c(c2)OCCO3)c1
inactive: growth inhibition [1] -1.86% | growth inhibition [2] 9.11% | viability increase [3] -2.32% | viability [4] 99.6% | viability [5] 94.4% | inhibition [6] 1.04% | RAM network inhibition [7] 4.54%

Cn1c(Cn2c(=O)sc3ccccc32)nnc1SCC(=O)NCCc1ccccc1
inactive: growth inhibition [1] -10% | growth inhibition [2] -16.2% | viability increase [3] -0.09% | viability [4] 100% | viability [5] 105% | inhibition [6] 2.5% | RAM network inhibition [7] 3.42%

CCOC(=O)Cn1c(=O)oc2cc(S(=O)(=O)N3CCC(N4CCCCC4)CC3)ccc21
inactive: growth inhibition [1] -7.51% | growth inhibition [2] -9.77% | viability increase [3] 0.75% | viability [4] 101% | viability [5] 105% | inhibition [6] 1.06% | RAM network inhibition [7] 0.21%

Cc1ccc(C2c3c(oc4cc(C)c(C)cc4c3=O)C(=O)N2CCCN2CCOCC2)cc1 (stereo not drawn)
inactive: growth inhibition [1] -5.16% | growth inhibition [2] -18.6% | viability increase [3] -4.87% | viability [4] 83.3% | viability [5] 90% | inhibition [6] 3.33% | RAM network inhibition [7] -0.94%
